Measurements reported in ChEMBL document CHEMBL3861959, “Synthesis and antiproliferative evaluation of novel 2-(4H-1,2,4-triazole-3-ylthio)acetamide derivatives as inducers of apoptosis in cancer cells” (Eur J Med Chem, 2016).
pIC50: −log10 of the molar value. Values after ≈ are worked out from the molar mass of the structure shown.

How the values were obtained:
[1] = Selectivity index, ratio of CC50 for human MT4 cells to EC50 for HIV2 ROD; format: toxicity, cell-based; conditions: read-out: Ratio CC50/EC50
How it was run: (§1)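 HIV-1 IIIB and HIV-2 ROD tested in MT-4 cells by MTT. Serial fivefold dilutions of compound added to triplicate mock- and virus-infected wells. MT-4 cells at 6 × 10^5 cells/mL. Absorbance read at 540/690 nm; median OD of three wells used. CC50 is the concentration reducing mock-infected OD540 by 50%. […]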

[2] = Selectivity index, ratio of CC50 for human MT4 cells to EC50 for HIV1 3B; format: toxicity, cell-based; conditions: read-out: Ratio CC50/EC50; how it was run: as §1
[3] = Antiviral activity against HIV2 ROD infected in human MT4 cells assessed as protection against virus-induced cytopathic effect after 5 days MTT assay; format: functional, cell-based, Human immunodeficiency virus type 2 (ISOLATE ROD); conditions: Human immunodeficiency virus 2, MT4, 120 h
How it was run: (§2)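 HIV-1 strain IIIB and HIV-2 strain ROD in MT-4 cells, MTT-based. Test compounds in serial five-fold dilutions, in triplicate wells run alongside mock-infected cells, with untreated infected and mock controls. MT-4 cells resuspended at 6 × 10^5 cells/mL. Absorbance read at 540 and 690 nm, median OD of three wells. EC50 is the 50% effective concentration.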

[4] = Cytotoxicity against human MT4 cells assessed as decrease in cell viability after 5 days by MTT assay; format: toxicity, cell-based
How it was run: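 MT-4 cells in mock-infected wells of the anti-HIV MTT setup. Compounds in serial five-fold dilutions in triplicate, cells at 6 × 10^5 cells/mL. Absorbance at 540 and 690 nm, median OD of three wells. CC50 is the concentration that lowers OD540 of the mock-infected control by 50%.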

[5] = system: Human immunodeficiency virus 1; assay: Antiviral activity against HIV1 3B infected in human MT4 cells assessed as protection against virus-induced cytopathic effect after 5 days MTT assay; format: functional, cell-based; conditions: Human immunodeficiency virus 1, 3B, MT4, 120 h; how it was run: as §2
[6] = Cytotoxicity against human K562 cells assessed as decrease in cell proliferation after 72 hrs by XTT assay; conditions: K562, 72 h

CC(=O)Nc1ccc(OCc2nnc(SCC(=O)Nc3ccc(S(N)(=O)=O)cc3)n2Cc2ccccc2)cc1
selectivity ratio [1]: 1
selectivity ratio [2]: 1
EC50 [3]: > 125 mg/L
CC50 at 120 h [4]: > 125 mg/L
EC50 [5]: > 125 mg/L

Cc1ccc(C(C)C)c(OCc2nnc(SCC(=O)Nc3ccc(Br)cc3)n2Cc2ccccc2)c1
selectivity ratio [1]: < 1
selectivity ratio [2]: < 1
EC50 [3]: > 66.7 mg/L
CC50 at 120 h [4]: 66.7 mg/L (≈ 118 µM)
EC50 [5]: > 66.7 mg/L

Cc1ccc(C(C)C)c(OCC(=O)NNC(=S)NCc2ccccc2)c1
selectivity ratio [1]: < 1
selectivity ratio [2]: < 1
EC50 [3]: > 12.6 mg/L
CC50 at 120 h [4]: 12.6 mg/L (≈ 34 µM)
EC50 [5]: > 12.6 mg/L

CC(=O)Nc1ccc(OCc2n[nH]c(=S)n2Cc2ccccc2)cc1
selectivity ratio [1]: < 1
selectivity ratio [2]: < 1
EC50 [3]: > 79 mg/L
CC50 at 120 h [4]: 79 mg/L (≈ 223 µM)
EC50 [5]: > 79 mg/L

O=c1[nH]cnc2c1ncn2[C@H]1CC[C@@H](CO)O1 [DIDANOSINE]
selectivity ratio [1]: > 13
selectivity ratio [2]: > 24
EC50 [3]: 3.78 mg/L (≈ 16 µM)
CC50 at 120 h [4]: > 50 mg/L
EC50 [5]: 2.09 mg/L (≈ 8.85 µM)

Nc1ccn([C@H]2CC[C@@H](CO)O2)c(=O)n1 [ZALCITABINE]
selectivity ratio [1]: > 108
selectivity ratio [2]: > 127
EC50 [3]: 0.19 mg/L (≈ 0.9 µM)
CC50 at 120 h [4]: > 20 mg/L

Cc1ccc(NC(=O)c2ccc(CN3CCN(C)CC3)cc2)cc1Nc1nccc(-c2cccnc2)n1 [IMATINIB]
pIC50 [6]: 6.51

CC(=O)Nc1ccc(OCc2nnc(SCC(=O)Nc3ccc([N+](=O)[O-])cc3)n2Cc2ccccc2)cc1
selectivity ratio [1]: < 1
selectivity ratio [2]: < 1
EC50 [3]: > 105 mg/L
CC50 at 120 h [4]: 105 mg/L (≈ 197 µM)
EC50 [5]: > 105 mg/L

CC(=O)Nc1ccc(OCc2nnc(SCC(=O)Nc3ccc(Cl)cc3)n2Cc2ccccc2)cc1
selectivity ratio [1]: < 1
selectivity ratio [2]: < 1
EC50 [3]: > 14 mg/L
CC50 at 120 h [4]: 14 mg/L (≈ 26.8 µM)
EC50 [5]: > 14 mg/L

CCOC(=O)c1ccc(NC(=O)CSc2nnc(COc3cc(C)ccc3C(C)C)n2Cc2ccccc2)cc1
selectivity ratio [1]: < 1
selectivity ratio [2]: < 1
EC50 [3]: > 19.8 mg/L
CC50 at 120 h [4]: 19.8 mg/L (≈ 35.5 µM)
EC50 [5]: > 19.8 mg/L

Cc1ccc(C(C)C)c(OCc2nnc(SCC(=O)Nc3ccc([N+](=O)[O-])cc3)n2Cc2ccccc2)c1
selectivity ratio [1]: < 1
selectivity ratio [2]: < 1
EC50 [3]: > 11.2 mg/L
CC50 at 120 h [4]: 11.2 mg/L (≈ 21 µM)
EC50 [5]: > 11.2 mg/L

O=C(CSc1nnc(COc2ccc3ccccc3c2)n1Cc1ccccc1)Nc1ccc(Br)cc1
selectivity ratio [1]: < 1
selectivity ratio [2]: < 1
EC50 [3]: > 58 mg/L
CC50 at 120 h [4]: 58 mg/L (≈ 104 µM)
EC50 [5]: > 58 mg/L

Cc1ccc(C(C)C)c(OCc2n[nH]c(=S)n2Cc2ccccc2)c1
selectivity ratio [1]: < 1
selectivity ratio [2]: < 1
EC50 [3]: > 13.1 mg/L
CC50 at 120 h [4]: 13.1 mg/L (≈ 37 µM)
EC50 [5]: > 13.1 mg/L

CCOC(=O)c1ccc(NC(=O)CSc2nnc(COc3ccc4ccccc4c3)n2Cc2ccccc2)cc1
selectivity ratio [1]: ≤ 1
selectivity ratio [2]: ≤ 1
EC50 [3]: > 90.7 mg/L
CC50 at 120 h [4]: ≥ 90.7 mg/L
EC50 [5]: > 90.7 mg/L

NS(=O)(=O)c1ccc(NC(=O)CSc2nnc(COc3ccc4ccccc4c3)n2Cc2ccccc2)cc1
selectivity ratio [1]: < 1
selectivity ratio [2]: < 1
EC50 [3]: > 94.4 mg/L
CC50 at 120 h [4]: 94.5 mg/L (≈ 169 µM)
EC50 [5]: > 94.4 mg/L

O=C(CSc1nnc(COc2ccc3ccccc3c2)n1Cc1ccccc1)Nc1ccc(Cl)cc1
selectivity ratio [1]: ≤ 1
selectivity ratio [2]: ≤ 1
EC50 [3]: > 4.93 mg/L
CC50 at 120 h [4]: ≥ 4.93 mg/L
EC50 [5]: > 4.93 mg/L

S=c1[nH]nc(COc2ccc3ccccc3c2)n1Cc1ccccc1
selectivity ratio [1]: ≤ 1
selectivity ratio [2]: ≤ 1
EC50 [3]: > 85.8 mg/L
CC50 at 120 h [4]: ≥ 85.8 mg/L
EC50 [5]: > 85.8 mg/L

O=C(CSc1nnc(COc2ccc3ccccc3c2)n1Cc1ccccc1)Nc1ccc([N+](=O)[O-])cc1
selectivity ratio [1]: ≤ 1
selectivity ratio [2]: ≤ 1
EC50 [3]: > 116 mg/L
CC50 at 120 h [4]: ≥ 116 mg/L
EC50 [5]: > 116 mg/L

Cc1ccnc2c1NC(=O)c1cccnc1N2C1CC1 [NEVIRAPINE]
selectivity ratio [1]: < 1
selectivity ratio [2]: > 80
EC50 [3]: > 4 mg/L
CC50 at 120 h [4]: > 4 mg/L

CC(=O)Nc1ccc(OCC(=O)NNC(=S)NCc2ccccc2)cc1
selectivity ratio [1]: < 1
selectivity ratio [2]: < 1
EC50 [3]: > 83.5 mg/L
CC50 at 120 h [4]: 83.5 mg/L (≈ 224 µM)
EC50 [5]: > 83.5 mg/L

CCOC(=O)c1ccc(NC(=O)CSc2nnc(COc3ccc(NC(C)=O)cc3)n2Cc2ccccc2)cc1
selectivity ratio [1]: < 1
selectivity ratio [2]: < 1
EC50 [3]: > 91.1 mg/L
CC50 at 120 h [4]: 91.1 mg/L (≈ 163 µM)
EC50 [5]: > 91.1 mg/L

Cc1cn([C@H]2C[C@H](N=[N+]=[N-])[C@@H](CO)O2)c(=O)[nH]c1=O [ZIDOVUDINE]
selectivity ratio [1]: > 26700
selectivity ratio [2]: > 11600
EC50 [3]: 0.00094 mg/L (≈ 0.00352 µM)
CC50 at 120 h [4]: > 25 mg/L
EC50 [5]: 0.0022 mg/L (≈ 0.00823 µM)

O=C(COc1ccc2ccccc2c1)NNC(=S)NCc1ccccc1
selectivity ratio [1]: ≤ 1
selectivity ratio [2]: ≤ 1
EC50 [3]: > 61.4 mg/L
CC50 at 120 h [4]: ≥ 61.4 mg/L
EC50 [5]: > 61.4 mg/L
